Data reported in ChEMBL document CHEMBL3352673, “Novel inhibitors of the high-affinity L-proline transporter as potential therapeutic agents for the treatment of cognitive disorders” (Bioorg Med Chem Lett, 2014).
Active and inactive are the calls of the source. The calls are words filed in the database; no cut-off is given here.

Legend:
[1] = biological target: T1, Sodium-dependent proline transporter (Homo sapiens, UniProt Q99884); assay: Inhibition of human high-affinity L-proline transporter expressed in COS1 cells by [3H]proline uptake assay; assay type: cell-based, COS-1
T1 sequence (Q99884 whole entry): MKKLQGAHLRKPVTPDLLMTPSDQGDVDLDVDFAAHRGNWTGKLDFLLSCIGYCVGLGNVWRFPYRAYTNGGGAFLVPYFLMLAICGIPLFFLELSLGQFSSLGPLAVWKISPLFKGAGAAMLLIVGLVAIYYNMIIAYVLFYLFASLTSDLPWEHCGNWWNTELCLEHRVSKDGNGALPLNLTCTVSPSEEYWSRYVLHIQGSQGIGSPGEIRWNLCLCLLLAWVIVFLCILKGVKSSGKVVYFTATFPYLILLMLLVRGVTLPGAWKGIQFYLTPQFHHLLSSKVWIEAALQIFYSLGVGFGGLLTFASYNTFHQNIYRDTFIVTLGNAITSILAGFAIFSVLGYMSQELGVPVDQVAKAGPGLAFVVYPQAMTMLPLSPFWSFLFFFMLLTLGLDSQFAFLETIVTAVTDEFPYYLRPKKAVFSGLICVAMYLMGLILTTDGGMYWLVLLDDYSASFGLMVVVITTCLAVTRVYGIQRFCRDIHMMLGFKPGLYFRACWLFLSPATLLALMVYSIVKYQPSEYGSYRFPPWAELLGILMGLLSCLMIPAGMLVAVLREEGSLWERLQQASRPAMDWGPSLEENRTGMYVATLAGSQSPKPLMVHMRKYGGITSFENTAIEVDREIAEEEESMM

[2] = biological target: T2, Sodium-dependent dopamine transporter (Homo sapiens, UniProt Q01959); assay: Inhibition of DAT (unknown origin)
[3] = Inhibition of GlyT (unknown origin); parameters: species or system Homo sapiens
[4] = Protein binding in plasma (unknown origin) by equilibrium dialysis assay; assay type: ADME, cell-free; conditions: read-out: PPB (converted)
Method in brief: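 Plasma protein binding measured by equilibrium dialysis.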

[5] = Stability in mouse liver S9 fraction assessed as remaining parent compound level after 30 mins; assay type: ADME, subcellular; conditions: read-out: Stability
Method in brief: (§1)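 Compound incubated 30 min with S9 fraction of mouse liver homogenate; parent compound remaining measured.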

[6] = Stability in mouse liver homogenates assessed as remaining parent compound level after 30 mins; assay type: ADME, tissue-based; conditions: liver homogenate, read-out: Stability; method in brief: as §1
[7] = test system: Mus musculus; assay: Toxicity in mouse assessed as induction of lethargy at 1 mg/kg, iv; assay type: organism-based; parameters: dose 1 mg/kg, route intravenous; conditions: in vivo
Method in brief: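 Mice dosed IV at 1 mpk and observed for lethargy.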

[8] = biological target: hERG (KCNH2) (Homo sapiens, UniProt Q12809); assay: Inhibition of human ERG at 10 uM
[9] = test system: Mus musculus; assay: Toxicity in albino C57BL/6 mouse at 100 mg/kg, po; assay type: organism-based; parameters: dose 100 mg/kg, route oral; conditions: in vivo
[10] = biological target: T2, Sodium-dependent dopamine transporter; assay: Inhibition of DAT (unknown origin) at 10 uM
[11] = Ratio of drug level in brain to plasma in albino C57BL/6 mouse at 100 mg/kg, po after 6 hrs; assay type: ADME, organism-based; parameters: dose 100 mg/kg, route oral; conditions: read-out: BPR
[12] = test system: Mus musculus; assay: Induction of cognitive improvement in albino C57BL/6 mouse trace conditioning model assessed as improvement in response to conditioned stimulus at 100 mg/kg, po; assay type: functional, organism-based; parameters: dose 100 mg/kg
Method in brief: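 C57 mice (n = 13) given 100 mpk PO alongside a vehicle control group; fear conditioning with context freezing portion scored as response to conditioned stimulus; statistical comparison with vehicle by P value.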

[13] = AUC (0 to infinity) in albino C57BL/6 mouse at 100 mg/kg, po; assay type: ADME, organism-based; parameters: time infinity, dose 100 mg/kg, route oral; conditions: plasma
Method in brief: (§2)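 Single oral administration at 100 mpk to C57BL/6 albino mice; plasma exposure parameters (Tmax, Cmax, AUC) derived.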

[14] = test system: Mus musculus; assay: Toxicity in albino C57BL/6 mouse assessed as effect on open field trial parameters at 100 mg/kg, po; assay type: organism-based; parameters: dose 100 mg/kg, route oral; conditions: in vivo
[15] = Drug level in albino C57BL/6 mouse brain at 100 mg/kg, po after 6 hrs; assay type: ADME, organism-based; parameters: dose 100 mg/kg, route oral; conditions: read-out: Drug uptake
[16] = Tmax in albino C57BL/6 mouse at 100 mg/kg, po; assay type: ADME, organism-based; parameters: dose 100 mg/kg, route oral; conditions: in vivo; method in brief: as §2
[17] = Cmax in albino C57BL/6 mouse at 100 mg/kg, po; assay type: ADME, organism-based; parameters: dose 100 mg/kg, route oral; conditions: in vivo; method in brief: as §2

T2 sequence (Q01959 whole entry): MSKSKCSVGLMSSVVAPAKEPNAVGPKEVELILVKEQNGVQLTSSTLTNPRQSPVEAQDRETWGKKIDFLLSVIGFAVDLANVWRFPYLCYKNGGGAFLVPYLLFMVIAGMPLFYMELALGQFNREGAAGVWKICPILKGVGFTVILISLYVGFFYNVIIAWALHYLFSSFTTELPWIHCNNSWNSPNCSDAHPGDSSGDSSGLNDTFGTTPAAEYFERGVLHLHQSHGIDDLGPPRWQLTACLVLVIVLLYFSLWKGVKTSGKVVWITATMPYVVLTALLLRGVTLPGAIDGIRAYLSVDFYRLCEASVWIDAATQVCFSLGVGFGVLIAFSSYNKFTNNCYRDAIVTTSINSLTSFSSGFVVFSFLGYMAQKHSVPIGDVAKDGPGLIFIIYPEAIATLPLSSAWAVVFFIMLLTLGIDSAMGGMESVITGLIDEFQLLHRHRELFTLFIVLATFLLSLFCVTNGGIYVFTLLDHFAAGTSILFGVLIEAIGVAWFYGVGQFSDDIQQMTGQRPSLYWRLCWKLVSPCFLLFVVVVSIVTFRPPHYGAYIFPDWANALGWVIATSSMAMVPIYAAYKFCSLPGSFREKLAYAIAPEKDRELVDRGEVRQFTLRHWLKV
Sequence of hERG (KCNH2) (Q12809 whole entry): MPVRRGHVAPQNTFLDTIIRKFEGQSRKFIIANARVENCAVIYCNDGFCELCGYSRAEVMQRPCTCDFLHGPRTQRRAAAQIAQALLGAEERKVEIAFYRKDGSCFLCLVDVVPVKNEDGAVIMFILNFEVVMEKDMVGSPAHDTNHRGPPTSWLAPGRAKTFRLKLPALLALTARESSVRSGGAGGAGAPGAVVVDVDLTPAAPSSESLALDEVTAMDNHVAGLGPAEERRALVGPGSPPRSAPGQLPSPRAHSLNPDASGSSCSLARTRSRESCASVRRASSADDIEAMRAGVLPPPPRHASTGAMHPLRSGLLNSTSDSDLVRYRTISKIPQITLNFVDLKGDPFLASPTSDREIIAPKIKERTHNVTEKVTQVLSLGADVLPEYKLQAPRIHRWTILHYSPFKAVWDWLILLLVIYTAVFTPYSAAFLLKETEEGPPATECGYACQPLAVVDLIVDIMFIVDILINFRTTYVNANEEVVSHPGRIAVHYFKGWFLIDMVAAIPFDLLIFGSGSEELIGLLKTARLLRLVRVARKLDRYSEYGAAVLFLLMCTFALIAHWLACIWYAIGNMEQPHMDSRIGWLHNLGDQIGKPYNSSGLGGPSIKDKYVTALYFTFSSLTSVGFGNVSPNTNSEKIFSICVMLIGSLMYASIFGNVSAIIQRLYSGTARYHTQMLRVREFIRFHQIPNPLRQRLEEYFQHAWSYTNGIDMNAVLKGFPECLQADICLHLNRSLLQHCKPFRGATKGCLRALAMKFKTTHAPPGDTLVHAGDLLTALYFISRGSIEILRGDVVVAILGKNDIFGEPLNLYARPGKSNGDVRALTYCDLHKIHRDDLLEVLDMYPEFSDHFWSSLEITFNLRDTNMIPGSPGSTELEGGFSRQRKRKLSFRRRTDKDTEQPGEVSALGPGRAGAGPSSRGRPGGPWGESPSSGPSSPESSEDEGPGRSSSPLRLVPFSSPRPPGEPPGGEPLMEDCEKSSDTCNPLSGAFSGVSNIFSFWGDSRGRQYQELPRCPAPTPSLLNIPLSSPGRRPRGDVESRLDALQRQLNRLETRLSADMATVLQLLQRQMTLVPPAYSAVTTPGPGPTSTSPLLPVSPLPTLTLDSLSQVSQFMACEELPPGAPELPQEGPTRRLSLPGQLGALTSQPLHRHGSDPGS

Structure (SMILES) | IC50 [1] [nM] | also measured
O=C(c1ccc(-c2cccc(OC(F)(F)F)c2)cc1)N1CCN(c2ncccn2)CC1 | 73 | 
O=C(c1ccc(-c2cccc(Cl)c2)cc1)N1CCN(c2ncccn2)CC1 | 36 | IC50 [2]: 3400 nM; IC50 [3]: > 10000 nM; fraction unbound [4]: 0.008; remaining at 0.5 h [5]: 90%
O=C(c1ccccc1-c1ccccc1)N1CCN(c2ncccn2)CC1 | 6010 | 
O=C(c1ccc(OCc2ccccc2)cc1)N1CCN(c2ncccn2)CC1 | 270 | remaining at 0.5 h [6]: 45%
CC1CN(C(=O)c2ccc(-c3ccccc3)cc2)CCN1c1ncccn1 (stereo not given) | 477 | 
O=C(c1ccc(-c2cccc(Cl)c2)cc1)N1C2CCC1CN(c1ncccn1)C2 | 18 | Activity [7]: Toxic; IC50 [2]: 6100 nM; inhibition at 10 µM [8]: 59%; IC50 [3]: > 10000 nM; remaining at 0.5 h [5]: 70%
O=C(c1ccc(-c2ccccc2)cc1)N1CCN(c2nccc(C(F)(F)F)n2)CC1 | 2180 | 
Cc1ccccc1-c1ccc(C(=O)N2CCN(c3ncccn3)CC2)cc1 | 653 | 
O=C(O)C1CN(c2ncccn2)CCN1C(=O)c1ccc(-c2cccc(Cl)c2)cc1 (stereo not given) | 128 | 
O=C(c1cccc(-c2ccccc2)c1)N1CCN(c2ncccn2)CC1 | 1880 | 
O=C(c1ccc(-c2ccc(Cl)cc2)cc1)N1CCN(c2ncccn2)CC1 | 52 | fraction unbound [4]: 0.022
O=C(c1ccc(-c2cccc(Cl)c2)cc1)N1CC2CC1CN2c1ncccn1 (stereo not given) | 1340 | 
C[C@@H]1CN(c2ncccn2)CCN1C(=O)c1ccc(-c2ccc(Cl)cc2)cc1 | 57 | 
O=C(c1ccc(-c2cccc(C(F)(F)F)c2)cc1)N1CCN(c2ncccn2)CC1 | 71 | 
O=C(c1ccc(-c2cccc(Cl)c2)cc1)N1CC2CN(c3ncccn3)CC2C1 (stereo not given) | 36 | 
CCc1ccc(-c2ccc(C(=O)N3CCN(c4ncccn4)CC3)cc2)cc1 | 77 | 
Cc1ccnc(N2CCN(C(=O)c3ccc(-c4ccccc4)cc3)CC2)n1 | 270 | 
O=C(c1ccc(-c2ccccc2)cc1)N1CCN(c2cccnn2)CC1 | 5000 | 
N#Cc1ccc(-c2ccc(C(=O)N3CCN(c4ncccn4)CC3)cc2)cc1 | 190 | 
C[C@H]1CN(c2ncccn2)CCN1C(=O)c1ccc(-c2ccc(Cl)cc2)cc1 | 21 | 
CC1(C)CN(c2ncccn2)CCN1C(=O)c1ccc(-c2cccc(Cl)c2)cc1 | 53 | 

Structure (SMILES) | IC50 [1] [nM] | also measured
O=C(c1ccc(-c2cccc(Cl)c2)cc1)N1CCN(c2ncccn2)CC1CO (stereo not given) | 76 | 
CC(C)(C)C1CN(c2ncccn2)CCN1C(=O)c1ccc(-c2cccc(Cl)c2)cc1 (stereo not given) | 700 | 
O=C(c1ccc(-c2cccc(Cl)c2)cc1)N1CCCN(c2ncccn2)CC1 | 89 | 
O=C(c1ccc(-c2ccccc2)cc1)N1CCN(c2ccccn2)CC1 | 160 | remaining at 0.5 h [5]: 53%
O=C(c1ccc(NCc2ccccc2)cc1)N1CCN(c2ncccn2)CC1 | 870 | remaining at 0.5 h [6]: 63%; fraction unbound [4]: 0.05
O=C(c1ccc(-c2ccccc2)cc1)N1CCN(c2cnccn2)CC1 | 1300 | 
O=C(c1ccc(-c2ccccc2)cc1)N1CCN(c2nccs2)CC1 | 146 | 
O=C(c1ccc(C2CCCCC2)cc1)N1CCN(c2ncccn2)CC1 | 7010 | 
Cc1ccc(-c2ccc(C(=O)N3CCN(c4ncccn4)CC3)cc2)cc1 | 34 | 
O=C(c1ccc(-c2cccc(Cl)c2)cc1)N1CC2CCC(C1)N2c1ncccn1 | 27 | Activity [9]: Non-toxic; inhibition [10]: inactive; Kp at 6 h [11]: 1.7; Activity [12]: inactive; AUC(0-inf) [13]: 24000 ng·h/mL; Activity [14]: Non-toxic; concentration at 6 h [15]: 2260 ng/mL; Tmax [16]: 22.8 min; Cmax [17]: 4500 ng/mL; remaining at 0.5 h [5]: 75%
Cc1ccc(-c2ccc(C(=O)N3CCN(c4ncccn4)CC3)cc2)s1 | 61 | 
COc1ccc(-c2ccc(C(=O)N3CCN(c4ncccn4)CC3)cc2)cc1 | 230 | 
Cc1csc(-c2ccc(C(=O)N3CCN(c4ncccn4)CC3)cc2)c1 | 34 | 
O=C(c1ccc(-c2ccccc2)cc1)N1CCN(c2ncccn2)CC1 | 280 | 
N#Cc1cccc(-c2ccc(C(=O)N3CCN(c4ncccn4)CC3)cc2)c1 | 190 | 
O=C(c1ccc(-c2ccccc2)cc1)N1CCN(c2ccccc2)CC1 | 1480 | 
CC1CN(c2ncccn2)CC(C)N1C(=O)c1ccc(-c2cccc(Cl)c2)cc1 (stereo not given) | 24 | 
O=C(c1ccc(-c2ccc(Cl)s2)cc1)N1CCN(c2ncccn2)CC1 | 150 | 
O=C(c1ccc(-c2ccccc2C(F)(F)F)cc1)N1CCN(c2ncccn2)CC1 | 1260 | 
O=C(c1ccc(Oc2ccccc2)cc1)N1CCN(c2ncccn2)CC1 | 1950 | 
